Format in all cases: cell-based
The subject of data set [1] is Raji. Description: Cytotoxicity against human Raji cells at 1000 mol ratio by trypan blue staining method. An outline of the steps: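 Viability was assessed by trypan blue staining in Raji cells treated as in the EBV-EA assay: 48 h at 37 °C with n-butyric acid 4 mM, TPA and test compound in DMSO. Results are expressed as percent viable cells.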
Data set [2] concerns Raji. Description: Inhibition of TPA-induced EBV-early antigen activation in human Raji cells assessed as EA activation at 500 mol ratio relative to TPA. More on the design: scale not given: the % may be the effect or the level left. The conditions noted are these: human gammaherpesvirus 4.
For data set [3], the system named is Raji. Description: Inhibition of TPA-induced EBV-early antigen activation in human Raji cells assessed as EA activation at 100 mol ratio relative to TPA. More on the design: scale not given: the % may be the effect or the level left. The conditions noted are these: human gammaherpesvirus 4.
The test system of data set [4] is Raji. Nature of the data set: Inhibition of TPA-induced EBV-early antigen activation in human Raji cells assessed as EA activation at 10 mol ratio relative to TPA. The conditions noted are these: human gammaherpesvirus 4. The arrangement: scale not given: the % may be the effect or the level left.
The test system of data set [5] is Raji. Nature of the data set: Inhibition of TPA-induced EBV-early antigen activation in human Raji cells assessed as EA activation at 1000 mol ratio relative to TPA. The arrangement: scale not given: the % may be the effect or the level left. The conditions noted are these: human gammaherpesvirus 4.

Drawing on ChEMBL document CHEMBL1150626, “Interiotherins C and D, two new lignans from Kadsura interior and antitumor-promoting effects of related neolignans on Epstein-Barr virus activation” (J Nat Prod, 2002), this text covers Activity for 15 compounds.

Each structure is given as a SMILES string.

Take `COc1cc2c(c(OC)c1OC)-c1c(cc3c(c1OC)OCO3)[C@@H]1O[C@H]2[C@@H](C)[C@H]1C` [NEOKADSURANIN]: the Activity with Raji [1] was 70%; in the data set with Raji [2] it was 51.6%; with Raji [3], 72.9%; in the data set on Raji [4], 92.6%; with Raji [5], 4.7%.
For the compound `COc1cc2c(c(OC)c1OC)-c1c(cc3c(c1OC)OCO3)[C@H](OC(=O)c1ccccc1)[C@@](C)(O)[C@@H](C)C2` [GOMISIN G], the Activity in the data set on Raji [1] was 60%; in the data set on Raji [2], 59.2%; in the data set with Raji [3], 81.4%; in the data set on Raji [4], 100%; with Raji [5], 18.9%.
For `C/C=C(/C)C(=O)O[C@H]1c2cc3c(c4c2[C@@]2(CO4)C(=O)C(=O)C(OC)=C/C2=C/[C@@H](C)[C@H]1C)OCO3` [INTERIOTHERIN D], the Activity with Raji [1] is 60%; in the data set with Raji [2], 55.8%; in the data set on Raji [3] it was 75%; in the data set with Raji [4], 94.8%; in the data set on Raji [5], 11.5%.
Take `COc1cc2c(c(OC)c1OC)-c1c(cc3c(c1OC)OCO3)C[C@H](C)[C@](C)(O)C2`: the Activity stood at 52.5% with Raji [2], 78.3% in the data set on Raji [3], 96.6% in the data set on Raji [4] and 7.1% with Raji [5].
Take `C/C=C(/C)C(=O)O[C@H]1c2cc3c(c(OC)c2-c2c(cc4c(c2OC)OCO4)C[C@H](C)[C@]1(C)O)OCO3` [INTERIOTHERIN B]: the Activity was 60% in the data set with Raji [1]; 57.2% in the data set on Raji [2]; 80.3% in the data set with Raji [3]; 100% with Raji [4]; 11.6% in the data set on Raji [5].
As to `COc1cc2c(c(OC)c1OC)-c1c(cc3c(c1OC)OCO3)C[C@H](C)[C@@](C)(O)C2` [GOMISIN A], in the data set on Raji [1], the Activity is given as 70%.
On to `C/C=C(/C)C(=O)O[C@H]1c2cc3c(c4c2[C@]2(CO4)C(=CC(=O)C(OC)=C2OC)C[C@@H](C)[C@H]1C)OCO3` [INTERIORIN], for which the Activity is 60% in the data set with Raji [1]; 52% in the data set with Raji [2]; 77.4% with Raji [3]; 100% with Raji [4]; 13.5% in the data set on Raji [5].
Turning to `C/C=C(/C)C(=O)O[C@H]1c2cc(OC)c(OC)c(OC)c2-c2c(cc3c(c2OC)OCO3)[C@H](OC(C)=O)[C@H](C)[C@@H]1C` [INTERIOTHERIN C], the Activity in the data set with Raji [1] turned out to be 60%; in the data set with Raji [2], 59%; in the data set with Raji [3], 78.9%; with Raji [4], 100%; in the data set with Raji [5], 16%.
For `C/C=C(/C)C(=O)O[C@H]1c2cc3c(c4c2[C@@]2(CO4)C(=O)C(OC)=C(OC)C=C2C[C@@H](C)[C@H]1C)OCO3` [HETEROCLITIN D], the Activity in the data set on Raji [1] stood at 70%; in the data set on Raji [2], 54.7%; in the data set with Raji [3], 76.2%; in the data set with Raji [4], 100%; with Raji [5] it was 9.4%.
Regarding `C/C=C(/C)C(=O)O[C@H]1c2cc3c(c4c2C(C(=O)C(=O)OC)(CO4)/C(=C/C(=O)OC)C[C@@H](C)[C@H]1C)OCO3` (stereo not given in full) [HETEROCLITIN F], the Activity stood at 60% in the data set on Raji [1]; 58.9% in the data set on Raji [2]; 82.4% in the data set on Raji [3]; 100% in the data set on Raji [4]; 16.5% in the data set with Raji [5].
`COc1c2c(cc3c1-c1c(cc4c(c1OC)OCO4)C[C@H](C)[C@H](C)C3)OCO2` [SCHISANDRIN C]: the Activity in the data set with Raji [1] is 70%; in the data set on Raji [2], 50.7%; with Raji [3], 73.6%; in the data set on Raji [4] it was 92.1%; in the data set on Raji [5], 2.6%.
Turning to `COc1c2c(cc3c1-c1c(cc4c(c1OC)OCO4)[C@H](OC(=O)c1ccccc1)[C@@H](C)[C@@H](C)C3)OCO2` [INTERIOTHERIN A], the Activity was found to be 60% in the data set with Raji [1]; 60.1% in the data set with Raji [2]; 85.7% with Raji [3]; 100% with Raji [4]; 18.3% in the data set with Raji [5].
As to `COc1cc2c(c(OC)c1OC)-c1c(cc3c(c1OC)OCO3)[C@H](OC(C)=O)[C@H](C)[C@H](C)C2` [KADSURIN], the Activity in the data set with Raji [1] was 60%; in the data set with Raji [2], 58.3%; with Raji [3] it was 79.9%; in the data set with Raji [4] it was 100%; in the data set with Raji [5], 15%.
With `C/C=C(/C)C(=O)O[C@H]1c2cc3c(c(OC)c2-c2c(cc4c(c2OC)OCO4)C[C@H](C)[C@@H]1C)OCO3` [ANGELOYLGOMISIN R], the Activity worked out at 60% in the data set with Raji [1]; 55.6% in the data set with Raji [2]; 79% with Raji [3]; 100% with Raji [4]; 10.6% in the data set on Raji [5].
Consider `COc1cc2c(c(OC)c1OC)-c1c(cc3c(c1OC)OCO3)C[C@H](C)[C@](C)(O)[C@H]2OC(=O)c1ccccc1` [GOMISIN C], for which the Activity stood at 60% with Raji [1]; 60.2% with Raji [2]; 87.4% in the data set with Raji [3]; 100% with Raji [4]; 19.7% in the data set with Raji [5].
